# Activity calls are given as the source filed them. No cut-off for these calls is given here.
# Legend:
# [1] = test system: Vesicular stomatitis virus; assay: Activity against vesicular stomatitis virus, was determined; No activity; format: functional, organism-based
# HEL [2] = assay: 50 % cytotoxic concentration for human embryonic lung (HEL) cells; format: functional
# Summary of the method: (§1)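 Human embryonic lung (HEL) cells were used against CMV strains AD-169 and Davis and VZV strains YS, OKA, 07/1 and YS/R. EC50 values are for the antiviral effect. The minimum cytotoxic concentration and CC50 for HEL cells were measured alongside.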
# Vaccinia virus [3] = assay: Activity against vaccinia virus, was determined; No activity; format: functional, organism-based; details: Orthopoxvirus vaccinia
# HEL [4] = assay: Minimum cytotoxic concentration determined in embryonic lung (HEL) cells; format: functional, Homo sapiens; summary of the method: as §1
# Vero [5] = assay: Antiviral activity (cytotoxicity) was evaluated in vero cell cultures.; format: functional, Chlorocebus sabaeus
# Adenosylhomocysteinase [6] = target: T1, Adenosylhomocysteinase (Homo sapiens, UniProt P23526); assay: Percent S-adenosyl-homocysteine hydrolase (210 nM) activity remaining after incubating with 100 uM at 37 degree C for 20 minutes
# Summary of the method: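 Human enzyme preincubated with compound in 50 mM potassium phosphate pH 7.2, 1 mM EDTA. Residual activity measured in the synthetic direction: 1 mM Ado plus 1 mM Hcy, 37 °C, 1 min, stopped with HClO4. AdoHcy quantified by RP-HPLC at 258 nm. Duplicate determinations averaged.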
# Target sequence in this assay (P23526 2-432 limits assumed): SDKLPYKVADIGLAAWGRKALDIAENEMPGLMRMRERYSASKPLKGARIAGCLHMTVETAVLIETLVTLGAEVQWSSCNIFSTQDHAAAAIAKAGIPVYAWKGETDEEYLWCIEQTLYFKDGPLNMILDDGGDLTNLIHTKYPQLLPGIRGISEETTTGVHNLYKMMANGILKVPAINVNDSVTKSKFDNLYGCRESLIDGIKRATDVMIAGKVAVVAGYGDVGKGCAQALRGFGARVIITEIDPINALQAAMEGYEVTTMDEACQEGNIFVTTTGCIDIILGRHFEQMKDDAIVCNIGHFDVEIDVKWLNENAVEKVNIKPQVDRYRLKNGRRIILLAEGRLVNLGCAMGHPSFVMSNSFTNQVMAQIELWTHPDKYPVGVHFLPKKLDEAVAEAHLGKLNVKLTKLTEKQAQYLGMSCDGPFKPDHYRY
# [7] = Minimum cytotoxic concentration against Coxsackie B4 virus in HeLa cell cultures, was determined.; format: functional, Coxsackievirus B4
# Human alphaherpesvirus 1 = assay: Activity against herpes simplex virus 1 (HSV-1) strain KOS, was determined; No activity; format: functional, organism-based
# [8] = test system: Human immunodeficiency virus 1; assay: Cytostatic concentration against […] virus strains IIIB and ROD, in T-lymphocytic MT-4 cells; format: functional; details: Human immunodeficiency virus 1, MT4
# Summary of the method: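 T-lymphocytic MT-4 cells were tested alongside HIV-1 IIIB and HIV-2 ROD antiviral assays. The CC50 is the 50% cytostatic concentration for the MT-4 cells.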
# E6SM = assay: Minimum concentration required to cause a microscopically detectable alteration of normal cell morphology in human embryonic skin muscle (E6SM) cell cultures; format: functional; details: for minimal effective concentration: read-out: MEC
# Summary of the method: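 E6SM cell cultures were examined by microscopy. The value is the minimum concentration giving a detectable alteration of normal cell morphology.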
# [9] = Minimum cytotoxic concentration against respiratory syncytial virus in HeLa cell cultures, was determined; format: functional
# Adenosylhomocysteinase [10] = target: T1, Adenosylhomocysteinase; assay: Percent NAD+ content after incubation of AS-adenosylhomocysteine hydrolase (5.8 uM) with 100 uM of compound at 37 degree C for 20 min; format: functional
# Summary of the method: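 Human AdoHcy hydrolase at 5.8 μM was preincubated with 100 μM inhibitor in 50 mM potassium phosphate, pH 7.2, with 1 mM EDTA, at 37 °C for 20 min. Cofactors were released with HClO4. NAD+ was quantified by C18 RP-HPLC (25 mM phosphate pH 3.2 with heptane sulfonic acid; acetonitrile gradient) with detection at 258 nm. Values are % NAD+ remaining.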
# Target sequence in this assay (P23526 2-432 limits assumed): as above
# Human alphaherpesvirus 2 [11] = assay: Activity against herpes simplex virus 2 (HSV-2) strain G, was determined; No activity; format: functional, organism-based
# [12] = Minimum cytotoxic concentration against vesicular stomatitis virus in HeLa cell cultures, was determined.; format: functional
# Adenosylhomocysteinase [13] = target: T1, Adenosylhomocysteinase; assay: Percent NAD+ content after incubation of S-adenosyl-homocysteine hydrolase (5.8 uM) with 100 uM of compound at 37 degree C for 20 min; format: functional
# Summary of the method: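 Enzyme in 50 mM potassium phosphate pH 7.2 with 1 mM EDTA. After the inhibitor step, cofactors were released with 5 N HClO4. NAD+ was quantified by C18 RP-HPLC at 258 nm, using a 2–98% acetonitrile gradient over 25 min against 25 mM phosphate pH 3.2 containing 10 mM heptane sulfonic acid.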
# Target sequence in this assay (P23526 2-432 limits assumed): as above
# Human betaherpesvirus 5 = assay: 50 % effective concentration against cytomegalo virus (CMV); format: functional, organism-based; summary of the method: as §1
# Adenosylhomocysteinase [14] = target: T1, Adenosylhomocysteinase; assay: Inhibitory constant for S-adenosyl-homocysteine hydrolase, was determined using Kitz and Wilson equation {Kobs = Kinact. [I]/(Ki + [I])}.
# Target sequence in this assay (P23526 whole entry): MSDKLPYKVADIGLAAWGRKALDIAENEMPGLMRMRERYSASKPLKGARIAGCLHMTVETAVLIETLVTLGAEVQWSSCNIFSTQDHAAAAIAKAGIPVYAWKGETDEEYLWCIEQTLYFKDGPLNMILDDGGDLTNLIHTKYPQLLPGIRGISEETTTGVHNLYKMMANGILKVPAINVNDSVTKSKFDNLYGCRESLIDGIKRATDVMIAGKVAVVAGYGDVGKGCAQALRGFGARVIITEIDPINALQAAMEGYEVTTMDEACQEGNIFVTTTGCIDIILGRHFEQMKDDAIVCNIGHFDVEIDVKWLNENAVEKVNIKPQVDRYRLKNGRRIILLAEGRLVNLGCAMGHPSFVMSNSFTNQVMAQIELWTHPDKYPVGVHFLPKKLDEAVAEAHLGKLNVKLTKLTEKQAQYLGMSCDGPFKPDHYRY
# Adenosylhomocysteinase [15] = target: T1, Adenosylhomocysteinase; assay: Inactivation constant for S-adenosyl-homocysteine hydrolase, was determined using Kitz and Wilson equation {Kobs = Kinact. [I]/(Ki + [I])}.
# Target sequence in this assay (P23526 2-432 limits assumed): as the sequence (P23526 2-432 limits assumed) above
# Vero [16] = assay: Antiviral activity was evaluated in vero cell cultures.; format: functional; details: Chlorocebus sabaeus
# [17] = test system: Vesicular stomatitis virus; assay: Minimum cytotoxic concentration against vesicular stomatitis virus in HeLa cell cultures; format: functional
# Vaccinia virus [18] = assay: Minimum cytotoxic concentration against vaccinia virus, was determined; format: functional, organism-based; details: Orthopoxvirus vaccinia
# Coxsackievirus B4 = assay: Minimum cytotoxic concentration against Coxsackie B4 virus in HeLa cell cultures; format: functional
# [19] = test system: Respiratory syncytial virus; assay: Minimum cytotoxic concentration against respiratory syncytial virus in HeLa cell cultures; format: functional
# Vero [20] = assay: Activity was evaluated in vero cell cultures; Cytotoxic; format: functional, cell-based; details: Chlorocebus sabaeus
# Human alphaherpesvirus 2 [21] = assay: Activity against herpes simplex virus 2 (HSV-2) […], was determined; No activity; format: functional, organism-based
# HEL [22] = assay: Minimum cytotoxic concentration determined in embryonic lung (HEL) cells against human CMV, strains AD-169 and Davis and VZV, strains YS, OKA, 07/1, and YS/R; format: functional; summary of the method: as §1
# Adenosylhomocysteinase [23] = target: T1, Adenosylhomocysteinase; assay: Inactivation constant for aS-adenosylhomocysteine hydrolase, was determined using Kitz and Wilson equation {Kobs = Kinact. [I]/(Ki + [I])}.
# Target sequence in this assay (P23526 2-432 limits assumed): as above
# Human alphaherpesvirus 3 = assay: 50 % effective concentration against Varicella-Zoster virus (VZV) was determined.; format: functional, organism-based; summary of the method: as §1
Compound,antiviral activity [1],antiviral activity (Vaccinia virus [3]),MCC50 (Vero [5]),Activity (Adenosylhomocysteinase [6]),MCC50 [7],antiviral activity against HSV-1 (Human alphaherpesvirus 1),CC50 [8],MEC50 (E6SM),MCC50 [9],Antiviral activity against HSV-2 (Human alphaherpesvirus 2 [11]),MCC50 [12],NAD+ content (Adenosylhomocysteinase [13]),Ki (Adenosylhomocysteinase [14]),MCC (Vero [16]),minimal effective concentration (E6SM),further results
Nc1ncnc2c1ncn2C1O[C@H](/C=C/C=C(Br)Br)[C@@H](O)[C@H]1O (some centres undefined),inactive,inactive,>35000 µM,48%,>35 µM,inactive,11 µM,6.7 µM,>35 µM,inactive,>35 µM,–,–,–,–,CC50 (HEL [2]): 54 µM; MCC50 (HEL [4]): 45 µM; NAD+ content (Adenosylhomocysteinase [10]): 93.1%
CCOC(=O)/C=C\C=C\[C@H]1OC(n2cnc3c(N)ncnc32)[C@H](O)[C@@H]1O (some centres undefined),inactive,inactive,>200 µM,1.8%,>200 µM,inactive,160 µM,>40 µM,>200 µM,inactive,>200 µM,36.2%,13.7 µM,–,–,EC50 (Human betaherpesvirus 5): 18 µM; K inact (Adenosylhomocysteinase [15]): 0.59 min⁻¹
CCOC(=O)/C=C/C=C/[C@H]1OC(n2ccc(=O)[nH]c2=O)[C@H](O)[C@@H]1O (some centres undefined),inactive,inactive,–,–,>200 µM,inactive,> 370 µM,–,>200 µM,inactive,>200 µM,–,–,> 200 µM,> 40 µM,–
O=c1ccn(C2O[C@H](/C=C/C=C(Br)Br)[C@@H](O)[C@H]2O)c(=O)[nH]1 (some centres undefined),–,–,–,–,–,inactive,300 µM,>40 µM,–,–,–,–,–,–,–,MCC50 [17]: >=200 uM; MCC50 (Vaccinia virus [18]): inactive; MCC50 (Coxsackievirus B4): >=200 uM; MCC50 [19]: >=200 uM; Activity (Vero [20]): Toxic; MCC50 (Human alphaherpesvirus 2 [21]): inactive
CCOC(=O)/C=C/C=C/[C@H]1OC(n2cnc3c(N)ncnc32)[C@H](O)[C@@H]1O (some centres undefined),inactive,inactive,>200 µM,3.6%,>200 µM,inactive,175 µM,>40 µM,>200 µM,inactive,>200 µM,25.9%,10 µM,–,–,MCC50 (HEL [22]): >120 µM; K inact (Adenosylhomocysteinase [23]): 0.7 min⁻¹
CCOC(=O)/C=C\C=C\[C@H]1OC(n2ccc(=O)[nH]c2=O)[C@H](O)[C@@H]1O (some centres undefined),inactive,inactive,–,–,>200 µM,inactive,40 µM,–,>200 µM,inactive,>200 µM,–,–,> 200 µM,> 40 µM,EC50 (Human alphaherpesvirus 3): 10 µM
